Publication PMC2575414 (Bioorganic & medicinal chemistry letters, 2008)
Where a SMILES comes first, the peptide text is derived from it. [ ]: non-standard residue; d: D form. The star is where a group is joined. Hydrocinnamoyl = O=C(CCc1ccccc1)*; Ac5c = NC1(C(=O)O)CCCC1; Deg = CCC(N)(CC)C(=O)O

Assays:
human liver cathepsin B = human liver cathepsin B (Homo sapiens, UniProt P07858); assay: Cathepsin B inhibition assay; format: biochemical
Summary of the method: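 Human liver cathepsin B (1 nM) in 50 mM NaOAc pH 6.0 with 1 mM EDTA and 0.5 mM DTT. Z-Arg-Arg-AMC at 50 µM or 250 µM, plus varying inhibitor concentrations in DMSO (2% total). Ki is the mean of triplicates from Dixon plots (r ≥ 0.95). Selectivity ratio is […].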

[1] = molecular target: T1, porcine erythrocyte μ-calpain (Sus scrofa, UniProt P35750); assay: Calpain inhibition assay; format: biochemical
T1 sequence (P35750 1-714): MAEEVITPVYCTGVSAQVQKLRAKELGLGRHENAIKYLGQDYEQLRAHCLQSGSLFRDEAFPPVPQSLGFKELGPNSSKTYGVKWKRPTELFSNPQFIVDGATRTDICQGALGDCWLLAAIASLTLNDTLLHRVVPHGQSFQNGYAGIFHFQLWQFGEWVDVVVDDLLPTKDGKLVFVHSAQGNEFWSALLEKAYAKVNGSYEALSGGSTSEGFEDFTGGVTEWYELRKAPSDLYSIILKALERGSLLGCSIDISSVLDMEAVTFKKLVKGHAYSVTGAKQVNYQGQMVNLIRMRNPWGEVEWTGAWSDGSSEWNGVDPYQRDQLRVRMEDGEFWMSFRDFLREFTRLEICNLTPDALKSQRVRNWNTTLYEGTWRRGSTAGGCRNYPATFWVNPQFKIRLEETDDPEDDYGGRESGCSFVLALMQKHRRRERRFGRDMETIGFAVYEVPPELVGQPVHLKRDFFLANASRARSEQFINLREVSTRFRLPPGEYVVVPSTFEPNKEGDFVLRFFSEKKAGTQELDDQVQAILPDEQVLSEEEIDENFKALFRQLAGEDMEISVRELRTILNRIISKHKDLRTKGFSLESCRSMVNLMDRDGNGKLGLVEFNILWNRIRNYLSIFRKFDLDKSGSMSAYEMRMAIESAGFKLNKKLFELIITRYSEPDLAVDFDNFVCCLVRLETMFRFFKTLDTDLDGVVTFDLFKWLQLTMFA
T1 sequence (P04574 1-266 partner): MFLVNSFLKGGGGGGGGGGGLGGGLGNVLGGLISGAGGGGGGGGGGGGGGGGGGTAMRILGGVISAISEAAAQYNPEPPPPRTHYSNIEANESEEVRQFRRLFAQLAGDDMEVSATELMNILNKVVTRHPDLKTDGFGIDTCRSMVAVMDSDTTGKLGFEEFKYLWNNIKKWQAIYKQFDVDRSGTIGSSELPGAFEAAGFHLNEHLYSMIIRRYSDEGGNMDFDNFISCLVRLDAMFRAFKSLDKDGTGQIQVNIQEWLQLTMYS

Row | cathepsin B inhibition relative to compound 3 (human liver cathepsin B; 2 compared to 3) [fold] | selectivity for cathepsin B compared to μ-calpain (human liver cathepsin B; as stated in abstract) [fold] | selectivity for μ-calpain compared to cathepsin B [1] | potency for μ-calpain inhibition relative to compound 2 ([1]; 3 compared to 2) | SMILES
1 | 3 | 3 | – | – | O=C[C@H](Cc1ccccc1)NC(=O)C1(NC(=O)CCc2ccccc2)CCCC1 [Compound 2, 1-(3-Phenyl-propionylamino)-cyclopentane carboxylic acid (1-benzyl-2-oxo-ethyl)-amide] (Hydrocinnamoyl-[Ac5c]-Phe-aldehyde)
2 | – | – | over 35 fold | over 20 fold | CCC(CC)(NC(=O)CCc1ccccc1)C(=O)N[C@H](C=O)Cc1ccccc1 [Compound 3, N-(1-Benzyl-2-oxo-ethyl)-2-ethyl-2-(3-phenyl-propionylamino)-butyramide] (Hydrocinnamoyl-[Deg]-Phe-aldehyde)
